The source of these data is paper PMC6089849 (Acta Pharmaceutica Sinica. B, 2018).

“And” between values parts separate entries of the source, which are not always exact repeats. Equal values may be shown once. A value given as a limit tells only on which side of the number the result lay.

As usually defined, the IC50 is the concentration needed to halve the response being measured. Low values mean greater potency, high ones weaker potency. One may read the viability as a per cent measure of how many cells are alive, often set against a control.

One data set deals with PDE9A2 (Homo sapiens, UniProt O76083). In words: In vitro bioassay for inhibition of PDE9. It counts as biochemical. Particulars: for IC50: IC50 against PDE9, mean of three independent determinations.
Data set [1] can be described thus: In vitro cell viability assay. It counts as cell-based. Particulars: human, SH-SY5Y cells. In short, it runs like this:
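SH-SY5Y cells seeded at 5 × 10^3 per well and allowed 24 h before test compound addition at 10, 20, 40, 60, 80 and 100 μmol/L. After 48 h exposure, MTT was added for 4 h at 37 °C. Formazan was dissolved in DMSO, and absorbance was read at 570 nm.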

PDE9A2, sequence (O76083 1-533 isoform O76083-2): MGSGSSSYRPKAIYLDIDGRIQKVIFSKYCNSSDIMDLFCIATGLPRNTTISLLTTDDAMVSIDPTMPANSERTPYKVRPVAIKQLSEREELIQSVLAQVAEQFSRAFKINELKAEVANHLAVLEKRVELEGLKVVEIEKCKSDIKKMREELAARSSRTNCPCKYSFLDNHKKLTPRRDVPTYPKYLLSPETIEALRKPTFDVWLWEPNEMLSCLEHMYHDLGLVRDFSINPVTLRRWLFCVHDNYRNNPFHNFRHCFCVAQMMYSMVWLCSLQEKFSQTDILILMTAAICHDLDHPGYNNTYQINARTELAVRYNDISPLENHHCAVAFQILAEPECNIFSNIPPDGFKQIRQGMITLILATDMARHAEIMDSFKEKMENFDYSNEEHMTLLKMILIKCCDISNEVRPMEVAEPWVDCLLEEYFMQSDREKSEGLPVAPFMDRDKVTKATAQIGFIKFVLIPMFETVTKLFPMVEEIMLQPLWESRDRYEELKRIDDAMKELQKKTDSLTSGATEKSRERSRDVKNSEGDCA

`CN(CCOc1ccc(CC2SC(=O)NC2=O)cc1)c1ccccn1` (centres unmarked) [Rosiglitazone, reference compound]: the “inhibition against PDE9A” value against PDE9A2 (at the concentration of 5 mmol/L) is on record as “no inhibition”.

On to `O=C1NC(=O)C(Cc2ccc(OCCNc3nc4c(cnn4C4CCCC4)c(=O)[nH]3)c(F)c2)S1` (centres unmarked) [Compound 14a, 5-(4-(2-((1-Cyclopentyl-4-oxo-4,5-dihydro-1H-pyrazolo[3,4-d]pyrimidin-6-yl)amino)ethoxy)-3-fluorobenzyl)thiazolidine-2,4-dione], for which the concentration for half-maximal inhibition (IC50) at PDE9A2 was < 5 nM and 3.5 nM. In data set [1], this compound displayed a viability at 48 h, 40 μmol/L of 82% and a viability at 48 h, 100 μmol/L of 52%.

As for `COc1cc(/C=C2\SC(=O)NC2=O)cc(F)c1OCCNc1nc2c(cnn2C2CCCC2)c(=O)[nH]1` [Compound 11c, (Z)-5-(4-(2-((1-Cyclopentyl-4-oxo-4,5-dihydro-1H-pyrazolo[3,4-d]pyrimidin-6-yl)amino)ethoxy)-3-fluoro-5-methoxybenzylidene)thiazolidine-2,4-dione], the half-maximal inhibitory concentration (IC50) against PDE9A2 is < 5 nM and 3.3 nM. In data set [1], this compound registered a viability at 48 h, 40 μmol/L of 84% and a viability at 48 h, 100 μmol/L of 57%.

For `COc1cc(CC2SC(=O)NC2=O)cc(F)c1OCCNc1nc2c(cnn2C2CCCC2)c(=O)[nH]1` (centres unmarked) [Compound 14c, 5-(4-(2-((1-Cyclopentyl-4-oxo-4,5-dihydro-1H-pyrazolo[3,4-d]pyrimidin-6-yl)amino)ethoxy)-3-fluoro-5-methoxybenzyl)thiazolidine-2,4-dione], the IC50 against PDE9A2 was < 5 nM and 4.2 nM. In data set [1], this compound showed a viability at 48 h, 40 μmol/L of 93% and a viability at 48 h, 100 μmol/L of 62%.

Consider `O=C1NC(=O)/C(=C/c2ccc(OCCNc3nc4c(cnn4C4CCCC4)c(=O)[nH]3)c(F)c2)S1` [Compound 11a, (Z)-5-(4-(2-((1-Cyclopentyl-4-oxo-4,5-dihydro-1H-pyrazolo[3,4-d]pyrimidin-6-yl)amino)ethoxy)-3-fluorobenzylidene)thiazolidine-2,4-dione], for which the concentration for half-maximal inhibition (IC50) at PDE9A2 was below 5 nM. Further, at PDE9A2 (vs PF-04447943), the “fold more potent than PF-04447943 (PDE9 IC50)” value is 8 fold. For the same compound, the “fold increase of IC50 potency compared with compound 5b” value at PDE9A2 (vs compound 5b) is listed as 20 fold. In data set [1], this compound gave a viability at 48 h, 40 μmol/L of 55% and a viability at 48 h, 100 μmol/L of 34%.

Regarding `COc1cc(/C=C2\SC(=O)NC2=O)ccc1OCCNc1nc2c(cnn2C2CCCC2)c(=O)[nH]1` [Compound 11d, (Z)-5-(4-(2-((1-Cyclopentyl-4-oxo-4,5-dihydro-1H-pyrazolo[3,4-d]pyrimidin-6-yl)amino)ethoxy)-3-methoxybenzylidene)thiazolidine-2,4-dione], the IC50 against PDE9A2 is 76 nM.

`C[C@@H](COc1ccc(CC2SC(=O)NC2=O)cc1)Nc1nc2c(cnn2C2CCCC2)c(=O)[nH]1` (stereo partly drawn) [Compound 15, 5-(4-((S)-2-((1-Cyclopentyl-4-oxo-4,5-dihydro-1H-pyrazolo[3,4-d]pyrimidin-6-yl)amino)propoxy)benzyl)thiazolidine-2,4-dione]: half-maximal inhibition at PDE9A2 (IC50) was put at 98 nM.
